Assay results published in ChEMBL document CHEMBL1142962, “Antiproliferative prenylated stilbenes and flavonoids from Macaranga alnifolia from the Madagascar rainforest” (J Nat Prod, 2007).

How the values were obtained:
Assay type in all cases: functional
[1] = test system: HCT-116; experiment: Growth inhibition of HCT116 cells; conditions: Homo sapiens
[2] = test system: 786-0; experiment: Growth inhibition of 786-0 cells; conditions: Homo sapiens
[3] = test system: OVCAR-4; experiment: Growth inhibition of OVCAR4 cells; conditions: Homo sapiens
[4] = test system: HCC 2998; experiment: Growth inhibition of HCC2998 cells; conditions: Homo sapiens
[5] = test system: SF-268; experiment: Growth inhibition of SF268 cells; conditions: Homo sapiens
[6] = test system: DU-145; experiment: Growth inhibition of DU145 cells; conditions: Homo sapiens
Summary of the method: (§1)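 Tested in the NCI 60 human tumour cell line screen, which was run by NCI. The value for each line is the GI50, the concentration giving 50% growth inhibition. Results are also shown as a mean graph across the full panel.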

[7] = test system: BT-549; experiment: Growth inhibition of BT549 cells; conditions: Homo sapiens
[8] = test system: SN12C; experiment: Growth inhibition of SN12C cells; conditions: Homo sapiens; summary of the method: as §1
[9] = test system: SK-MEL-5; experiment: Growth inhibition of SK-MEL-5 cells; conditions: Homo sapiens
[10] = test system: SNB-19; experiment: Growth inhibition of SNB19 cells; conditions: Homo sapiens
[11] = test system: ACHN; experiment: Growth inhibition of ACHN cells; conditions: Homo sapiens
[12] = test system: PC-3; experiment: Growth inhibition of PC3 cells; conditions: Homo sapiens
[13] = Growth inhibition of HS 578T cells; conditions: Homo sapiens
[14] = test system: MDA-MB-435; experiment: Growth inhibition of MDA-MB-435 cells; conditions: Homo sapiens
[15] = test system: UO-31; experiment: Growth inhibition of UO31 cells; conditions: Homo sapiens
[16] = test system: K562; experiment: Growth inhibition of K562 cells; conditions: Homo sapiens; summary of the method: as §1
[17] = test system: OVCAR-8; experiment: Growth inhibition of OVCAR8 cells; conditions: Homo sapiens; summary of the method: as §1
[18] = test system: MCF7; experiment: Growth inhibition of MCF7 cells; conditions: Homo sapiens; summary of the method: as §1
[19] = test system: M14; experiment: Growth inhibition of M14 cells; conditions: Homo sapiens; summary of the method: as §1
[20] = test system: UACC-257; experiment: Growth inhibition of UACC257 cells; conditions: Homo sapiens; summary of the method: as §1
[21] = test system: TK-10; experiment: Growth inhibition of TK10 cells; conditions: Homo sapiens
[22] = test system: SNB-75; experiment: Growth inhibition of SNB75 cells; conditions: Homo sapiens
[23] = test system: HT-29; experiment: Growth inhibition of HT29 cells; conditions: Homo sapiens; summary of the method: as §1
[24] = test system: A549; experiment: Growth inhibition of A549/ATCC cells; conditions: Homo sapiens
[25] = test system: NCI/ADR-RES; experiment: Growth inhibition of NCI/ADR-RES cells; conditions: Homo sapiens
[26] = test system: KM12; experiment: Growth inhibition of KM12 cells; conditions: Homo sapiens
[27] = test system: LOX IMVI; experiment: Growth inhibition of LOX IMVI cells; conditions: Homo sapiens; summary of the method: as §1
[28] = test system: MOLT-4; experiment: Growth inhibition of MOLT4 cells; conditions: Homo sapiens, read-out: GI50; summary of the method: as §1
[29] = read-out: Log LC50 (the source's name) (converted)

Work on `COc1cc(/C=C/c2cc(O)c(CC=C(C)C)c(O)c2)cc2c1O[C@]1(C)C[C@@H](O)[C@@H](O)C(C)(C)[C@H]1C2` [SCHWEINFURTHIN E] yielded a GI50 [1] of 20.9 nM, a CC50 [1, 29] of 6.92 µM and a TGI ([1]; read-out: Log TGI (converted)) of 871 nM. It also gave a GI50 [2] of less than 10 nM, a CC50 [2, 29] of 9.77 µM and a TGI ([2]; read-out: Log TGI (converted)) of 1070 nM. The LC50 [3] was greater than 100 µM, the GI50 ([3]; read-out: GI50) was 2200 nM and the TGI ([3]; read-out: Log TGI (converted)) was 9.33 µM. It also gave a GI50 ([3]; read-out: pGI50 (converted)) of 575 nM, a GI50 [4] of 1020 nM and a CC50 [4, 29] of 6.46 µM. It also gave a TGI ([4]; read-out: Log TGI (converted)) of 2570 nM, a GI50 [5] of 2630 nM and a CC50 [5, 29] greater than 100 µM. It also gave a TGI ([5]; read-out: Log TGI (converted)) greater than 100 µM, a GI50 [6] of 468 nM and a CC50 [6, 29] of 72.4 µM. The TGI ([6]; read-out: Log TGI (converted)) was 14.1 µM, the GI50 [7] was 1510 nM and the CC50 [7, 29] was greater than 100 µM. For the same compound, the TGI ([7]; read-out: Log TGI (converted)) was 13.2 µM, the GI50 [8] was 2090 nM and the CC50 [8, 29] was 34.7 µM. The TGI ([8]; read-out: Log TGI (converted)) was 7.59 µM, the GI50 [9] was 661 nM and the CC50 [9, 29] was 5.62 µM. The TGI ([9]; read-out: Log TGI (converted)) was 2240 nM, the GI50 [10] was 11 µM and the CC50 [10, 29] was greater than 100 µM. It also gave a TGI ([10]; read-out: Log TGI (converted)) greater than 100 µM, a GI50 [11] of 372 nM and a CC50 [11, 29] of 13.2 µM. It also gave a TGI ([11]; read-out: Log TGI (converted)) of 3.02 µM, a GI50 [12] of 138 nM and a CC50 [12, 29] of 47.9 µM. The TGI ([12]; read-out: Log TGI (converted)) was 9.55 µM, the GI50 [13] was less than 10 nM and the CC50 [13, 29] was greater than 100 µM. For the same compound, the TGI ([13]; read-out: Log TGI (converted)) was 363 nM, the GI50 [14] was 123 nM and the CC50 [14, 29] was 8.71 µM. It also gave a TGI ([14]; read-out: Log TGI (converted)) of 1950 nM, a GI50 [15] of 105 nM and a CC50 [15, 29] greater than 100 µM. The TGI ([15]; read-out: Log TGI (converted)) was greater than 100 µM, the GI50 [16] was less than 10 nM and the TGI ([16]; read-out: Log TGI (converted)) was 692 nM. The GI50 ([17]; read-out: GI50) was 2200 nM, the CC50 [17, 29] was greater than 100 µM and the TGI ([17]; read-out: Log TGI (converted)) was 6.76 µM. The GI50 ([17]; read-out: pGI50 (converted)) was 2510 nM, the GI50 [18] was 61.7 nM and the CC50 [18, 29] was greater than 100 µM. It also gave a TGI ([18]; read-out: Log TGI (converted)) of 26.9 µM, a GI50 [19] of less than 10 nM and a CC50 [19, 29] of 4.27 µM. For the same compound, the TGI ([19]; read-out: Log TGI (converted)) was 288 nM, the GI50 [20] was 166 nM and the CC50 [20, 29] was 37.2 µM. The TGI ([20]; read-out: Log TGI (converted)) was 3.63 µM, the CC50 [21, 29] was 18.6 µM and the TGI ([21]; read-out: Log TGI (converted)) was 2630 nM. For the same compound, the GI50 [22] was 1740 nM, the CC50 [22, 29] was greater than 100 µM and the TGI ([22]; read-out: Log TGI (converted)) was 20 µM. It also gave a GI50 [23] of 1290 nM, a CC50 [23, 29] greater than 100 µM and a GI50 [24] of less than 10 nM. The CC50 [24, 29] was greater than 100 µM, the TGI ([24]; read-out: Log TGI (converted)) was 12.6 µM and the GI50 [25] was 2240 nM. For the same compound, the CC50 [25, 29] was 50.1 µM, the TGI ([25]; read-out: Log TGI (converted)) was 6.61 µM and the GI50 [26] was 457 nM. For the same compound, the CC50 [26, 29] was 9.55 µM, the TGI ([26]; read-out: Log TGI (converted)) was 2240 nM and the GI50 [27] was 646 nM. The CC50 [27, 29] was 6.17 µM, the TGI ([27]; read-out: Log TGI (converted)) was 2340 nM and the GI50 [28] was less than 10 nM.
